{"data": "Results of several laboratories", "target": "Phosphorylase b kinase gamma catalytic chain, skeletal muscle/heart isoform (PHKG1, Homo sapiens, UniProt Q16816)", "note": "Protocols differ between the studies behind these lines."}
{"Compound": "c1ccc(CNc2nc(N3CCOc4ccccc43)nc3c2CCCC3)cc1", "observed": "target engagement in cells", "mode": "inhibitor", "method": "chemoproteomics", "concentration": "20 mM", "measurement": "inhibition", "result": "2%"}
{"Compound": "O=C1Nc2ccc(Cl)cc2C1=Cc1cc(Cl)c(O)c(Cl)c1", "observed": "cell-free assay", "concentration": "0.5 µM", "measurement": "remaining signal", "result": "86.4%"}
{"Compound": "COc1cc(Cl)c(C(=O)N[C@@H](CN[C@H]2CC[C@@H](N)CC2)Cc2ccc(C#N)cc2)cc1-c1ccc(CN[C@H](C)c2ccc(C)cc2)o1", "observed": "enzyme activity", "mode": "inhibitor", "concentration": "1 µM", "measurement": "remaining activity", "result": "68%"}
{"Compound": "Cc1ccc(C(=O)NCc2ccsc2)cc1C#Cc1cn(C(C)C)c2ncnc(N)c12", "observed": "enzyme activity", "mode": "inhibitor", "concentration": "1 µM", "measurement": "activity vs control", "result": "107%"}
{"Compound": "CC(=O)Nc1c(C(C)=O)c(=O)n(C)c2nc(-c3ccc(Cl)cc3Cl)c(-c3ccc(Cl)cc3)cc12", "observed": "cell-free assay", "method": "competition with immobilised ligand", "concentration": "1 µM", "measurement": "remaining binding", "result": "100%"}
{"Compound": "Oc1cccc(-c2nc(N3CCOCC3)c3oc4ncccc4c3n2)c1", "observed": "enzyme activity", "mode": "inhibitor", "concentration": "10 µM", "measurement": "remaining activity", "result": "84%"}
{"Compound": "COc1cccc(CNC(=O)c2nc3scc(COCc4ccc(C(=O)O)cc4)c3c(=O)[nH]2)c1", "observed": "cell-free assay", "method": "competition with immobilised ligand", "concentration": "1 µM", "measurement": "remaining binding", "result": "100%"}
{"Compound": "Nc1ncnc2occ(-c3ccc(NC(=O)Nc4cc(C(F)(F)F)ccc4F)cc3)c12", "observed": "cell-free assay", "mode": "inhibitor", "concentration": "20 µM", "measurement": "remaining signal", "result": "92%"}
{"Compound": "CN(C)C(=O)Cn1cc(-c2nc([C@@](C)(c3ccc(-c4cnc(N)nc4)cc3)C3CC3)no2)cn1", "observed": "cell-free assay", "method": "competition with immobilised ligand", "concentration": "1 µM", "measurement": "remaining binding", "result": "77%"}
{"Compound": "CC(C)(C)c1nc2c(s1)c1nc(N)ncc1c1ccc(NS(=O)(=O)c3c(F)cccc3F)c(F)c12", "observed": "enzyme activity", "mode": "inhibitor", "method": "radiometric", "concentration": "1 µM", "measurement": "remaining activity", "result": "98%"}
{"Compound": "COc1cc2ncnc(Nc3ccc(Oc4ccccc4)cc3C)c2cc1OC", "observed": "enzyme activity", "mode": "inhibitor", "concentration": "1 µM", "measurement": "inhibition", "result": "-1%"}
{"Compound": "CC(C)(C)C(=O)c1sc(NC2CCCCC2)nc1N", "observed": "enzyme activity", "mode": "inhibitor", "concentration": "10 µM", "measurement": "remaining activity", "result": "112%"}
{"Compound": "Cn1c(=O)n(-c2ccc(C(C)(C)C#N)cc2)c2c3cc(-c4cnc5ccccc5c4)ccc3ncc21", "observed": "enzyme activity", "mode": "inhibitor", "concentration": "10 µM", "measurement": "remaining activity", "result": "95%"}
{"Compound": "CS(=O)(=O)N1CCCC(NC(=O)[C@H](CCC2CCCCC2)NC(=O)c2ccc(CNc3ncnc4c3nnn4-c3ccccc3)cc2)C1 (some centres unmarked)", "observed": "cell-free assay", "method": "competition with immobilised ligand", "concentration": "0.1 µM", "measurement": "remaining binding", "result": "87%"}
{"Compound": "CC(C)(O)[C@H]1CC[C@H](Nc2ccc3ncc(-c4cccc(C(F)(F)F)c4)n3n2)CC1", "observed": "enzyme activity", "mode": "inhibitor", "concentration": "1 µM", "measurement": "remaining activity", "result": "84.1%"}
{"Compound": "C[C@@H]1CN(c2cc(-c3nn(C)c4ccc(OC5(C)CC5)cc34)ncn2)C[C@H](C)O1", "observed": "cell-free assay", "method": "competition with immobilised ligand", "concentration": "1 µM", "measurement": "remaining binding", "result": "90%"}
{"Compound": "CC/C(=N\\NC(=O)NCc1cccc(O)c1)c1ccc(O)c(C)c1O", "observed": "enzyme activity", "mode": "inhibitor", "concentration": "0.1 µM", "measurement": "inhibition", "result": "-1.8%"}
{"Compound": "CCCS(=O)(=O)Nc1ccc(F)c(C(=O)c2c[nH]c3ncc(-c4ccc(Cl)cc4)cc23)c1F", "observed": "enzyme activity", "mode": "inhibitor", "concentration": "1 µM", "measurement": "inhibition", "result": "< 20%"}
{"Compound": "O=C(Nc1cnn(-c2csc(C(=O)NC3COC3)c2)c1)Nc1ccccc1Cl", "observed": "enzyme activity", "mode": "inhibitor", "concentration": "5 µM", "measurement": "remaining activity", "result": "102%"}
{"Compound": "Cc1c(C(=O)O)cc(-c2ccc(C3CCNCC3)cc2)c2ccc(-c3ccc(C(F)(F)F)cc3)cc12", "observed": "cell-free assay", "method": "competition with immobilised ligand", "concentration": "1 µM", "measurement": "remaining binding", "result": "100%"}
